Experimental data as given in ChEMBL document CHEMBL5661969, “Preclinical evaluation of a potent novel DNA-dependent protein kinase inhibitor NU7441” (Cancer Res, 2006).

How the values were obtained:
[1] = Inhibition of DNA-PK in Chinese hamster DNA-PK proficient V3-YAC cells assessed as potentiation of ionizing radiation-induced cytotoxicity by measuring radiation LD90 at 0.5 umol/L preincubated for 1 hr followed by gamma-irradiation and measured after 16 hrs by crystal violet staining based assay; parameters: species or system Cricetulus griseus; details: dose 0.5 µmol/L; time 17 hrs; condition cancer
In short: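 Clonogenic assay in V3/V3-YAC cells. Cells were then reseeded in drug-free medium, and crystal violet colonies were counted after 10–14 days. LD90 is the radiation dose killing 90%. DMR90 is LD90 without inhibitor divided by LD90 with inhibitor.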

[2] = Growth inhibition of human LoVo cells measured after 5 days by crystal violet staining based assay; assay type: toxicity, cell-based; details: time 5 day
In short: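 LoVo and SW620 cells in 96-well plates under 5-day continuous exposure to agent, and growth measured relative to control.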

SW-620 = experiment: Cell cycle arrest in human SW620 cells assessed as reduction in S-phase cell population at 1 umol/L measured after 1 hr by propidium iodide staining based flow cytometry relative to control; assay type: toxicity; parameters: scale not given: the % may be the effect or the level left; details: sw-620, 1 µM, dose 1 µmol/L
In short: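 Asynchronous SW620 or LoVo cells, seeded 24 h earlier, given control or 1 μmol/L agent medium for 1 h before ionizing radiation, etoposide or doxorubicin, then incubated a further 16 h. Cells fixed in 70% ethanol, stained with propidium iodide (400 μg/mL) plus RNase (1 mg/mL), and analysed by 488 nm flow cytometry.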

[3] = Bioavailability in BALB/c mouse at 5 mg/kg, iv by HPLC analysis; assay type: ADME, organism-based; details: in vivo
In short: (§1)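 Female BALB/c mice dosed 5 mg/kg i.v. in 10% DMSO/10% cyclodextrin in saline, or 10 mg/kg i.p. or orally at 1 mg/mL in 40% PEG400/saline. Plasma taken at 5, 10, 15, 30, 60, 90, 120, 180, 240 and 360 min, three mice per time. Acetonitrile precipitation, C18 HPLC with UV detection at 329 nm against a plasma standard curve. Parameters derived from mean concentrations.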

[4] = Cmax in BALB/c mouse at 10 mg/kg, po by HPLC analysis; assay type: ADME, organism-based; details: in vivo; in short: as §1
[5] = Elimination half life in BALB/c mouse at 10 mg/kg, po by HPLC analysis; assay type: ADME, organism-based; details: in vivo, read-out: beta t1/2; in short: as §1
[6] = Clearance in BALB/c mouse at 10 mg/kg, po by HPLC analysis; assay type: ADME, organism-based; details: in vivo; in short: as §1
[7] = Oral bioavailability in BALB/c mouse at 10 mg/kg by HPLC analysis; assay type: ADME, organism-based; details: in vivo; in short: as §1
[8] = Ratio of drug level in brain to plasma of human SW620 cell xenografted athymic nude CD1 mouse at 10 mg/kg, ip measured after 15 mins by HPLC analysis; assay type: ADME, organism-based; details: brain and plasma, read-out: BPR
In short: (§2)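 Female CD-1 nu/nu mice bearing s.c. flank SW620 tumours (1×10^7 cells, ~650 mm³ at 10–14 days) given 10 mg/kg i.p. Tissues snap frozen, homogenised 1:3 in PBS. Acetonitrile precipitation, C18 HPLC with acetate pH 5/acetonitrile 75:25 mobile phase, UV 329 nm; tissue levels by method of addition. Tissue/plasma ratio, mean of three mice per time.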

[9] = Ratio of drug level in brain to plasma of human SW620 cell xenografted athymic nude CD1 mouse at 10 mg/kg, ip measured after 60 mins by HPLC analysis; assay type: ADME, organism-based; details: brain and plasma, read-out: BPR; in short: as §2
[10] = Ratio of drug level in kidney to plasma of human SW620 cell xenografted athymic nude CD1 mouse at 10 mg/kg, ip measured after 90 mins by HPLC analysis; assay type: ADME, organism-based; in short: as §2
[11] = Ratio of drug level in liver to plasma of human SW620 cell xenografted athymic nude CD1 mouse at 10 mg/kg, ip measured after 30 mins by HPLC analysis; assay type: ADME, organism-based; in short: as §2
[12] = Ratio of drug level in liver to plasma of human SW620 cell xenografted athymic nude CD1 mouse at 10 mg/kg, ip measured after 60 mins by HPLC analysis; assay type: ADME, organism-based; in short: as §2
[13] = Ratio of drug level in spleen to plasma of human SW620 cell xenografted athymic nude CD1 mouse at 10 mg/kg, ip measured after 15 mins by HPLC analysis; assay type: ADME, organism-based; in short: as §2
[14] = Ratio of drug level in spleen to plasma of human SW620 cell xenografted athymic nude CD1 mouse at 10 mg/kg, ip measured after 30 mins by HPLC analysis; assay type: ADME, organism-based; in short: as §2
[15] = Drug level in tumor of human SW620 cell xenografted athymic nude CD1 mouse at 10 mg/kg, ip measured after 4 hrs by HPLC analysis; assay type: ADME, organism-based, Neoplasm, SW-620; details: read-out: Drug uptake
In short: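 CD1 nu/nu female mice carry s.c. SW620 flank tumours (1×10^7 cells), used at ~650 mm³. Single 10 mg/kg i.p. dose, tumour excised and snap frozen at time points up to 240 min, then homogenized 1:3 in PBS. HPLC-UV at 329 nm; tissue levels by the method of addition. Three mice per time point.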

[16] = target: DNA-dependent protein kinase catalytic subunit (Homo sapiens, UniProt P78527); details: SW620, dose 1.0 µmol/L, time 17.0 hrs
Sequence of DNA-dependent protein kinase catalytic subunit (P78527 whole entry): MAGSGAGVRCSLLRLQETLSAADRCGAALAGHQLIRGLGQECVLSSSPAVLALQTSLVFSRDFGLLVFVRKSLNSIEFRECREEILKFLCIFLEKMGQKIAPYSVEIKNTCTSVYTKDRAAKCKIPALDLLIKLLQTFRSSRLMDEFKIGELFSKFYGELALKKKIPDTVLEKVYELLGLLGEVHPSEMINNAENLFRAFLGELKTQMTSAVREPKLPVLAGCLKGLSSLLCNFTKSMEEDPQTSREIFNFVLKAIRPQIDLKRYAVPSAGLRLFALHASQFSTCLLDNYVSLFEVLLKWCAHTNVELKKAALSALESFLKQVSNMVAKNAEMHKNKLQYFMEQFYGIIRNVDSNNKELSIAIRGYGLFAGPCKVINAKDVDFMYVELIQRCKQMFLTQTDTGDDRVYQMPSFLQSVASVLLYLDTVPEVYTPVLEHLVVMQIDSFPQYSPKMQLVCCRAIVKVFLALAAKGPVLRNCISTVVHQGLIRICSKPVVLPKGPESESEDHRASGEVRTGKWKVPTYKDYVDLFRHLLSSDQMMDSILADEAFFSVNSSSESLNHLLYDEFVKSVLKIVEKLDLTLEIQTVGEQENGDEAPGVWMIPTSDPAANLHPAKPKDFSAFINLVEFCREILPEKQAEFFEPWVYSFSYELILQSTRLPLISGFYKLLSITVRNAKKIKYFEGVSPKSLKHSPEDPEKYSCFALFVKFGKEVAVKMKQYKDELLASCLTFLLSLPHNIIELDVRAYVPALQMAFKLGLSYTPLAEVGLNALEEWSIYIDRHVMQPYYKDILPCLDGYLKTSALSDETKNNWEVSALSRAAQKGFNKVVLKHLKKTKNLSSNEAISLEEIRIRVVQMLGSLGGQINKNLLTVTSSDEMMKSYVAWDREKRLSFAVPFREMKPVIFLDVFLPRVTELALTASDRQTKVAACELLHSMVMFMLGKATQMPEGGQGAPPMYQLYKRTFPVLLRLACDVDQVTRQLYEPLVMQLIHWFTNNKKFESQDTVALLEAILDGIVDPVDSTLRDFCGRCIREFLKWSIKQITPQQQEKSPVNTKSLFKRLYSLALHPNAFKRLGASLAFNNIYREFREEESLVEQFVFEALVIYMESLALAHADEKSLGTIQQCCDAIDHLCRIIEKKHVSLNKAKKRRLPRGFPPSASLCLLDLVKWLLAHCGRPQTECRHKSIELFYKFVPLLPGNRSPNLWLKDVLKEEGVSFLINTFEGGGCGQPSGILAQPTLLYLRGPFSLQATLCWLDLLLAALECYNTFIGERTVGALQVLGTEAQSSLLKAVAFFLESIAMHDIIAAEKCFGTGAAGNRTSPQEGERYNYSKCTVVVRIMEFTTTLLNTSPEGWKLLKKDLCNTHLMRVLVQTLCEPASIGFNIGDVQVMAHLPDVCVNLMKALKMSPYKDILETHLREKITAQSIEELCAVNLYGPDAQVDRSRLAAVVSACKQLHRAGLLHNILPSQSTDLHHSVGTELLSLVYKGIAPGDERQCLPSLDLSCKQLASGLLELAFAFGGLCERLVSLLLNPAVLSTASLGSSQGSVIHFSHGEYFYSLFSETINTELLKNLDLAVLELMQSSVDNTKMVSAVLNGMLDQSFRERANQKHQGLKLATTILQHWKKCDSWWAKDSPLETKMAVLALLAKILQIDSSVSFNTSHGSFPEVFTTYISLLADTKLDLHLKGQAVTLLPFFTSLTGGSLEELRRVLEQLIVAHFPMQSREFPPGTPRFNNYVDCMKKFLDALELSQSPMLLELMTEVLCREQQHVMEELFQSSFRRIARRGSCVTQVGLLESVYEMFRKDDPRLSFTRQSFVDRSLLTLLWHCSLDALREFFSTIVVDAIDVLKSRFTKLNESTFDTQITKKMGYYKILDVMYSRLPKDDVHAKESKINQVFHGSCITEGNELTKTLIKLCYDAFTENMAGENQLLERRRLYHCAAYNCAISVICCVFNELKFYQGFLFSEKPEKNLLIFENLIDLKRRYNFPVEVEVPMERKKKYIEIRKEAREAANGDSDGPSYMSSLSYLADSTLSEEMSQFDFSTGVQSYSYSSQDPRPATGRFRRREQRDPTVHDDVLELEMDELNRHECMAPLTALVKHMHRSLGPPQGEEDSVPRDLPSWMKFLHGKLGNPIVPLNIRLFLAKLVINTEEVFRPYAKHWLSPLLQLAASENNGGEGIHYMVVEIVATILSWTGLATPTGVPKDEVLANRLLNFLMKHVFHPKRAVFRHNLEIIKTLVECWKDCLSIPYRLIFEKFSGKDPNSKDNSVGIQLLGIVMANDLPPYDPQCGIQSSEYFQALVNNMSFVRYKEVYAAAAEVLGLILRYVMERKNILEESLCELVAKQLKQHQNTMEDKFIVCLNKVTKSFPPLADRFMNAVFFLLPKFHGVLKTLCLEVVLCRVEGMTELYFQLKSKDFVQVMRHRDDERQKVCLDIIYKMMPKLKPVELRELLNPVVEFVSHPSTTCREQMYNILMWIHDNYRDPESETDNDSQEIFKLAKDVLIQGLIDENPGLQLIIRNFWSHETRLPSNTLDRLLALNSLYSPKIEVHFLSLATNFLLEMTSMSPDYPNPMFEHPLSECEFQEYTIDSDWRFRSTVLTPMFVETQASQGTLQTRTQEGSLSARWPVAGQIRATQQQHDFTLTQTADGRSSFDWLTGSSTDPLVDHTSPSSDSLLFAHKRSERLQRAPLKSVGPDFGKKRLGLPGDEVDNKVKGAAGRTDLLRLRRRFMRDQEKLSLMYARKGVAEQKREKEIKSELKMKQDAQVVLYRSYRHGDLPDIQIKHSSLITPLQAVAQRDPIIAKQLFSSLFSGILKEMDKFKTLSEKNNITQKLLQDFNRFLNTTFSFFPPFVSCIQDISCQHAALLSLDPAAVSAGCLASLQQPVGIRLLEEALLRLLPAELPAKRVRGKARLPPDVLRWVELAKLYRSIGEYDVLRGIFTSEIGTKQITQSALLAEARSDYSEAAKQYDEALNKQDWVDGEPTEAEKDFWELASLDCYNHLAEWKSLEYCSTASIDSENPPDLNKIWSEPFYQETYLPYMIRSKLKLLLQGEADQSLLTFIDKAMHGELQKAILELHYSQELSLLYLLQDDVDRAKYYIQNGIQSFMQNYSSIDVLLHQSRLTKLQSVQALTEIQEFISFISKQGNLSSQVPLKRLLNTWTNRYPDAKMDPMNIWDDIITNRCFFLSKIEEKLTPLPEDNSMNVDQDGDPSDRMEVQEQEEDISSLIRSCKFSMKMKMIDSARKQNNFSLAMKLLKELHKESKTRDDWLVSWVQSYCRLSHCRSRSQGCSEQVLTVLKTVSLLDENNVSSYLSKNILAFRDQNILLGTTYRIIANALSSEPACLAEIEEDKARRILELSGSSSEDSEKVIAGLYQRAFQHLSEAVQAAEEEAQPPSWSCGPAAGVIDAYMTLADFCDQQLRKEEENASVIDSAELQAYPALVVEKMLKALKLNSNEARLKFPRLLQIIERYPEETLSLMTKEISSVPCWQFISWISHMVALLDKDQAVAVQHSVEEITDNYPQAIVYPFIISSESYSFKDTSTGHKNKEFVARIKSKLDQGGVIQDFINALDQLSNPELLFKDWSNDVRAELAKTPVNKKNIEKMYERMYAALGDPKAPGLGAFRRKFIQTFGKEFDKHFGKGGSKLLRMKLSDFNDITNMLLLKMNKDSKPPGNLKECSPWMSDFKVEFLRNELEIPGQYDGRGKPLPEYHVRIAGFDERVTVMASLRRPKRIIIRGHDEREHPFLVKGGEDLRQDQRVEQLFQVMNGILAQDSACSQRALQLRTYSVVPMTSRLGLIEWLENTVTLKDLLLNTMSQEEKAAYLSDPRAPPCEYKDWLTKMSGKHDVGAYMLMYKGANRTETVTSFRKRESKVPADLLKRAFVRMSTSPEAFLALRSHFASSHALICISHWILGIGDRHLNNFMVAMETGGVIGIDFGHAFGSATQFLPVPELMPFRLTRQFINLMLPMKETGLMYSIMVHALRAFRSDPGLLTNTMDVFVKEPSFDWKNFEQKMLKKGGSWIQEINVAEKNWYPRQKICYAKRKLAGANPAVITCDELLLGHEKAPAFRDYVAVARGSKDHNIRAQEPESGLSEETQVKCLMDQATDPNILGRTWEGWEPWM

O=c1cc(N2CCOCC2)oc2c(-c3cccc4c3sc3ccccc34)cccc12
LD90 [1]: 2.8 Gy | GI50 at 120 h [2]: 0.52 µM | Activity (SW-620): 24% | F [3]: 100% | Cmax [4]: 500 ng/mL | half-life [5]: 2.12 h | CL/F [6]: 140 mL/min/kg | bioavailability [7]: 33% | Kp at 0.25 h [8]: 1.1 | Kp at 1 h [9]: 3.2 | Kp at 1.5 h [10]: 14 | Kp at 0.5 h [11]: 11 | Kp at 1 h [12]: 5.4 | Kp at 0.25 h [13]: 4.6 | Kp at 0.5 h [14]: 3.2 | concentration at 4 h [15]: 500 nM | LD90 [16]: 1.1 Gy
